The subject of test [1] is HCT-116. The experiment in a line: Antiproliferative activity against human HCT-116 cells assessed as reduction in cell viability incubated for 72 hrs by MTT assay. The class given is functional, cell-based. The conditions noted are these: HCT-116, 72 h. In short, it runs like this:
(§1)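 Growth inhibition after 72 h continuous exposure of HCT-116 colorectal carcinoma or KG-1 acute myelogenous leukemia cells; concentration giving 50% inhibition taken from dose–response curves.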
On the technique in general: Tetrazolium dyes change colour on reduction, which living cells bring about.

A further test relates to KG-1. The experiment in a line: Antiproliferative activity against human KG-1 cells assessed as reduction in cell viability incubated for 72 hrs by MTT assay. It is filed as functional, cell-based. The conditions noted are these: KG-1, 72 h. In short, it runs like this: as §1
Test [2] has as its system HCT-116. Briefly: Antitumor activity against human HCT-116 cells xenografted in athymic nude mouse assessed as tumor growth inhibition at 25 mg/kg, po administered for 26 days relative to control. The class given is functional. Conditions: HCT-116, po, 624 h, time 26 day. A digest of the protocol:
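Subcutaneous HCT-116 human colorectal carcinoma xenografts in athymic female nude mice; oral dosing at 25 mg/kg over a 26-day period, with capecitabine given as positive control; tumor growth followed, N = 3, SD shown.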
For orientation: Xenograft models place foreign cells or tissue in a host animal.

Test [3] relates to SK-BR-3. The experiment in a line: Induction of DNA damage in human SK-BR-3 cells assessed as increase in tail DNA measured at 0.5 uM after 72 hrs by neutral comet assay relative to control. The class given is functional. The conditions noted are these: in the assay text read “alkaline comet assay” for “neutral comet assay”. In short, it runs like this: (§2)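 Comet assay scoring DNA damage as % DNA in tail; cells exposed to 0.5, 1.0 or 2.0 μM etoposide or 1.0, 3.0 or 10 μM test nucleoside; mean of scored comets per sample with SE and 80% confidence interval.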

Test [4] concerns SK-BR-3. Briefly: Induction of DNA damage in human SK-BR-3 cells assessed as increase in tail DNA measured at 2 uM after 72 hrs by neutral comet assay relative to control. It is filed as functional. Conditions: in the assay text read “alkaline comet assay” for “neutral comet assay”. In short, it runs like this: as §2
In test [5] the test system is SK-BR-3. The experiment in a line: Induction of DNA damage in human SK-BR-3 cells assessed as increase in tail DNA measured at 1 uM after 72 hrs by neutral comet assay relative to control. The class given is functional. The conditions noted are these: in the assay text read “alkaline comet assay” for “neutral comet assay”. A digest of the protocol: as §2
Test [6] deals with SK-BR-3. Briefly: Induction of DNA damage in human SK-BR-3 cells assessed as increase in tail DNA measured at 10 uM after 72 hrs by neutral comet assay relative to control. Conditions: in the assay text read “alkaline comet assay” for “neutral comet assay”. The class given is functional. A digest of the protocol: as §2
For test [7], the system named is SK-BR-3. Briefly: Induction of DNA damage in human SK-BR-3 cells assessed as increase in tail DNA measured at 3 uM after 72 hrs by neutral comet assay relative to control. The class given is functional. Conditions: in the assay text read “alkaline comet assay” for “neutral comet assay”. A digest of the protocol: as §2

The term pIC50 denotes the IC50 on a negative log10 scale, so that one unit is a factor of ten. As usually defined, the inhibition in vivo is the share of the control response that was lost under treatment.

Each structure is given as a SMILES string. pIC50: −log10 of the molar value.

As for `CCCCCOC(=O)Nc1nc(=O)n([C@@H]2O[C@H](CO)[C@@H](O)C2(F)F)cc1F`, the pIC50 in the test on HCT-116 [1] is 6.43; in the test on KG-1, 6.89. Further, in the test with HCT-116 [2], the inhibition in vivo at 25 mg/kg was 40%.
On to `Nc1ccn([C@@H]2O[C@H](CO)[C@@H](O)C2(F)F)c(=O)n1` [GEMCITABINE], for which the pIC50 in the test on HCT-116 [1] was 7.30; in the test on KG-1 it was 7.74.
Taken in the same sequence, the figures for `CCCCCOC(=O)Nc1nc(=O)n([C@@H]2O[C@H](C)[C@@H](O)[C@H]2O)cc1F` [CAPECITABINE] were 4.47 and 5.05.
Turning to `COc1cc([C@@H]2c3cc4c(cc3[C@@H](O[C@@H]3O[C@@H]5CO[C@@H](C)O[C@H]5[C@H](O)[C@H]3O)[C@H]3COC(=O)[C@H]23)OCO4)cc(OC)c1O` [ETOPOSIDE], the Activity in the test on SK-BR-3 [3] is listed as 15.87%; in the test on SK-BR-3 [4], 35.17%; in the test with SK-BR-3 [5], 24.98%.
With `Nc1nc(=O)n([C@@H]2O[C@H](CO)[C@@H](O)C2(F)F)cc1F`, the Activity in the test on SK-BR-3 [6] stood at 26.73%; in the test with SK-BR-3 [7], 24.28%; in the test with SK-BR-3 [5], 20.7%.

(Values after ChEMBL document CHEMBL5046312, “Rational Design of an Orally Active Anticancer Fluoropyrimidine, Pencitabine, a Hybrid of Capecitabine and Gemcitabine” (ACS Med Chem Lett, 2022).)
